pIC50: −log10 of the molar value. Activity calls are given as the source filed them. The calls are words filed in the database; no cut-off is given here.

The target of series [1] is T1, NAD-dependent protein deacetylase sirtuin-1 (Homo sapiens) (UniProt Q96EB6).
T1 sequence (whole entry): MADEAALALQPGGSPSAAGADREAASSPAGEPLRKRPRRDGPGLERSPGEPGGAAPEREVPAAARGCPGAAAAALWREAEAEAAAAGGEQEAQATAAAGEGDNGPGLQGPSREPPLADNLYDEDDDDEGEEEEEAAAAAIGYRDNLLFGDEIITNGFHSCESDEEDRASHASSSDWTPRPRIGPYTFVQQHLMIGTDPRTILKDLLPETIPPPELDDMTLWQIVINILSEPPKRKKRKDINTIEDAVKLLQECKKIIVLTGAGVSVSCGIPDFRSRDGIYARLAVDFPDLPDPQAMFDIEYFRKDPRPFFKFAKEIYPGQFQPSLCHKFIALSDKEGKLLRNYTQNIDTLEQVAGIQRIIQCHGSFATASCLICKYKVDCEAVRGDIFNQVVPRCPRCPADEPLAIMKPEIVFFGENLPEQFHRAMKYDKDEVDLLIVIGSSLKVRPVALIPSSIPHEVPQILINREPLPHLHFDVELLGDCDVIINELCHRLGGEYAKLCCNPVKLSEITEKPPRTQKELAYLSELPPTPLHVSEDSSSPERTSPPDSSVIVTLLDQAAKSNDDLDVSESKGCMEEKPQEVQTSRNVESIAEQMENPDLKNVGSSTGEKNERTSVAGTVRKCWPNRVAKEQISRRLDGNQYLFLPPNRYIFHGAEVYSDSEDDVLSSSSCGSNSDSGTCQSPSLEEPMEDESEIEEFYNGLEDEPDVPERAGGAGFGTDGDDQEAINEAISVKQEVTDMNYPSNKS
The following applies: at 50 µM.

For series [2], the target named is T1, NAD-dependent protein deacetylase sirtuin-1 (Homo sapiens). The series is described as follows: Inhibition of SIRT1 in etoposide-induced human ARPE19 cells assessed as increase in p53 acetylation at Lys382 at 20 uM after 5 hrs by Western blotting analysis. Format: cell-based. The essentials: (§1)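 ARPE-19 or SH-SY5Y cells seeded 24 h ahead, then given 20 μM compound and 100 μM etoposide together for 5 h before harvest. Acetylated p53 detected by Western blot. Mean ± SEM of 2 independent experiments.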

Series [3] has as its target T2, NAD-dependent protein deacetylase sirtuin-1 (Homo sapiens, UniProt Q96EB6).
T2 sequence (Q96EB6 whole entry): T1 sequence (whole entry)
The series is described as follows: Inhibition of human recombinant GST-tagged SIRT1 using KI177 as substrate preincubated for 5 mins followed by enzyme addition measured after 1 hr by fluorescence assay. Put shortly:
(§2)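 Fluor de Lys deacetylation assay. […] Mix preincubated 5 min at room temperature, started with enzyme, run 1 h at 37°C. Developer with 2 mM nicotinamide then added for 45 min at 37°C before fluorescence reading.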

A short description of series [4]: Cytotoxicity against human ARPE19 cells at 20 uM by LDH assay. Type of series: cell-based. Conditions: arpe-19, 20 µM.
For series [5], the system named is MCF7. The series is described as follows: Growth inhibition of human MCF7 cells at >= 50 uM after 72 hrs by sulforhodamine B assay.
The test system of series [6] is MCF7. The series is described as follows: Cytotoxicity against human MCF7 cells at 50 uM by LDH assay. Format: functional, cell-based.
The test system of a further series is A549. The series is described as follows: Cell cycle arrest in human A549 cells assessed as accumulation at G1 phase at 100 uM after 18 hrs by propidium iodide staining-based FACS flow cytometric analysis (reference value: 62.3%). Format: functional.
Series [7] relates to MCF7. The series is described as follows: Cytotoxicity against human MCF7 cells assessed as cell death at 100 uM after 18 hrs by propidium iodide staining-based FACS flow cytometric analysis. Format: functional.
Series [8] is described as follows: Cytotoxicity against human SH-SY5Y cells at 20 uM by LDH assay. Format: cell-based.
The target in series [9] is T3, NAD-dependent protein deacetylase sirtuin-2 (Homo sapiens, UniProt Q8IXJ6).
T3 sequence (Q8IXJ6 whole entry): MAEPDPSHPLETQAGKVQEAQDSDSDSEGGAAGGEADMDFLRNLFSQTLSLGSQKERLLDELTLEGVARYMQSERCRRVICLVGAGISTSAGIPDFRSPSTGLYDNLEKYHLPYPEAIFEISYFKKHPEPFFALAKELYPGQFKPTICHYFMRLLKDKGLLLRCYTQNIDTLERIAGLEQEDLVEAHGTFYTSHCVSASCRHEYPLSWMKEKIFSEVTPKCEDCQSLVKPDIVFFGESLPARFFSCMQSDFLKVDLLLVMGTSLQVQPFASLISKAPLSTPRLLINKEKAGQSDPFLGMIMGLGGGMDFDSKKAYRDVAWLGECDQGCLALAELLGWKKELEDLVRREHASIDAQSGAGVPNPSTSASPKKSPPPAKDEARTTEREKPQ
The series is described as follows: Inhibition of human recombinant GST-tagged SIRT2 using KI179 as substrate preincubated for 5 mins followed by enzyme addition measured after 1 hr by fluorescence assay. The essentials:
as §2

Series [10] concerns the target T1, NAD-dependent protein deacetylase sirtuin-1 (Homo sapiens). The series is described as follows: Inhibition of SIRT1 in etoposide-induced human SH-SY5Y cells assessed as increase in p53 acetylation at Lys382 at 20 uM after 5 hrs by Western blotting analysis. Format: cell-based. Put shortly:
as §1

For series [11], the target named is T4, NAD-dependent protein deacetylase sirtuin-3, mitochondrial (Homo sapiens, UniProt Q9NTG7).
T4 sequence (Q9NTG7 whole entry): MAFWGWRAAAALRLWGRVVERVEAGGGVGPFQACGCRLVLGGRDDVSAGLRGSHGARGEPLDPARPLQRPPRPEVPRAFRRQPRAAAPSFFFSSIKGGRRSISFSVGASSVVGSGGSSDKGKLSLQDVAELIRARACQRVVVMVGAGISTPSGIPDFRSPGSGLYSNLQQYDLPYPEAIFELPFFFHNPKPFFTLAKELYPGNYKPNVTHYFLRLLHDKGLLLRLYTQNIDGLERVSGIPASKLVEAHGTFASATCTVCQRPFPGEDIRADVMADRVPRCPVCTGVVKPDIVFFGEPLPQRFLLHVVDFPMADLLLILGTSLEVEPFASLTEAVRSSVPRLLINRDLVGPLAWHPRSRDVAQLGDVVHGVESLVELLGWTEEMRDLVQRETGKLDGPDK
The series is described as follows: Inhibition of human recombinant His-tagged SIRT3 using KI179 as substrate preincubated for 5 mins followed by enzyme addition measured after 1 hr by fluorescence assay.

Series [12] has as its target T5, NAD-dependent protein deacetylase sirtuin-3, mitochondrial (Homo sapiens) (UniProt Q9NTG7).
T5 sequence (whole entry): T4 sequence (Q9NTG7 whole entry)
Conditions: at 50 µM.

Series [13] addresses T6, NAD-dependent protein deacetylase sirtuin-2 (Homo sapiens) (UniProt Q8IXJ6).
T6 sequence (whole entry): T3 sequence (Q8IXJ6 whole entry)
The series is described as follows: Inhibition of human recombinant GST-tagged SIRT2 using KI179 as substrate at 50 uM preincubated for 5 mins followed by enzyme addition measured after 1 hr by fluorescence assay relative to control. Put shortly: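 Recombinant GST-SIRT2, Fluor de Lys assay in SIRT assay buffer. Acetylated peptide KI179 at 0.7 Km (Km 198 µM) and NAD+ at 0.9 Km (reported Km 547 µM). Buffer, substrate, NAD+ and compound in DMSO preincubated 5 min at room temperature. Enzyme added to start; 1 h at 37 °C. Developer with 2 mM nicotinamide added; 45 min at 37 °C; fluorescence read. Mean ± SD, ≥3 experiments.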

In series [14] the test system is MCF7. The series is described as follows: Cell cycle arrest in human MCF7 cells assessed as accumulation at G2 phase at 100 uM after 18 hrs by propidium iodide staining-based FACS flow cytometric analysis (reference value: 14.7%). Type of series: functional.

As to `COc1ccc(C(=O)CNC(=O)[C@H](CCCCNC(C)=S)NC(=O)OCc2ccccc2)cc1`, the inhibition in series [1] was 97%; in series [12] it was 82%; in series [13], 97%. Also, the inhibition result in [2] and in series [10] was “Active” each time. The pIC50 in series [3] is 6.05; in [9], 5.60; in series [11], 5.08. Further, the Activity result in series [4] is “Non-toxic”; with A549 it was 82.2%; in series [8], “Non-toxic”; with MCF7 [14], 8.7%. In addition, the “growth inhibition (GI)” value in the series with MCF7 [5] is “Active”. Also, the result in the series with MCF7 [6] and with MCF7 [7] was inactive.

For the origin of these results see ChEMBL document CHEMBL2417552, “Screen of pseudopeptidic inhibitors of human sirtuins 1-3: two lead compounds with antiproliferative effects in cancer cells” (J Med Chem, 2013).
